Not all results are given here.
HKDC1 act: HKDC1 hexokinase activators, primary screen, biochemical, fluorescence, uHTS | activity change, negative = activation, % at 20 µM | recombinant HKDC1, G6PDH/diaphorase resazurin fluorescence; hits give low values | 0.056% of 340,000 active | Q2TB90;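 active = activation of 40% or more at 20 µM, a change of -40% or lower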
Target sequence (Q2TB90 whole entry, looked up): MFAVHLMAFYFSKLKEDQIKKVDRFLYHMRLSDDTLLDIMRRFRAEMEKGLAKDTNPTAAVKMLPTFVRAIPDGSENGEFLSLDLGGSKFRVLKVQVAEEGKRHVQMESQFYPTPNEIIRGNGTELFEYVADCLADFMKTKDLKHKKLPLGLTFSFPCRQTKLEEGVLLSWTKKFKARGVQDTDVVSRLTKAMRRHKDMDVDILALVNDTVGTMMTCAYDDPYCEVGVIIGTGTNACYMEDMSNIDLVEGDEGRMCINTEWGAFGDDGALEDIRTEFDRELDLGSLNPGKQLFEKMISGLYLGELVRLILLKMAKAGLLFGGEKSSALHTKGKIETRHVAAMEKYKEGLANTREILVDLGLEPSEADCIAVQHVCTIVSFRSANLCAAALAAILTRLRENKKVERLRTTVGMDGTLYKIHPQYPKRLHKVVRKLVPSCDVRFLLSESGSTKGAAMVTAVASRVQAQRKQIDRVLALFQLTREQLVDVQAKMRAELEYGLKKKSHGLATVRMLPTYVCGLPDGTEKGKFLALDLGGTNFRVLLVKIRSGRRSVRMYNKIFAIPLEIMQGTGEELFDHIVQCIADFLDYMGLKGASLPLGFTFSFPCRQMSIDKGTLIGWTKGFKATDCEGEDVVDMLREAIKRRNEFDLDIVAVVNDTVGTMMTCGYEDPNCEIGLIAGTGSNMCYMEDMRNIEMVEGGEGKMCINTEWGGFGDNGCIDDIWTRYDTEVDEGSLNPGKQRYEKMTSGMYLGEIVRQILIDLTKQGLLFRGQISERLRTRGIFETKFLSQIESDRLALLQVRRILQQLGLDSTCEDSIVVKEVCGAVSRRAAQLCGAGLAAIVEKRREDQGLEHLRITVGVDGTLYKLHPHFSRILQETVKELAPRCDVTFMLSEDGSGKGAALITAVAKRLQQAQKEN
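system = in-house human HKDC1 enzyme, G6PDH and diaphorase coupling enzymes | amount = HKDC1 5 µg/mL | measured by = resorufin fluorescence from 100 µM resazurin, NADP 1 mM, Ex 525/Em 613 nm | times = enzyme reaction 90 min, room temperature, in dark | doses = single compound dose of 20 µM, 1% DMSO final | medium = Tris/MgCl2 buffer, pH 8.0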
Of the large screens only hits and unclear results are named; the others gave an inactive call.

CC(=O)NC1=C(N(C)C2CCS(=O)(=O)C2)C(=O)c2ccccc2C1=O (stereo not given)	none
O=C1C(SCCO)=C(SCCO)C(=O)c2ccccc21	none
O=C(COC(=O)c1n[nH]c2ccccc12)c1cccc(Br)c1	none
CC(=O)Nc1ccc(C2=NNC(=Nc3cccc(S(=O)(=O)N(C)C)c3)SC2)cc1	HKDC1 act -284
O=C(c1ccccc1)c1n[nH]c(-c2ccccc2)cc1=O	HKDC1 act -42
NC(=S)N=Nc1c(O)cc(O)c2[nH]c(=O)ccc12	none
CCCOc1ccc(/C=N/NC(=S)Nc2ccccc2[N+](=O)[O-])c(O)c1	HKDC1 act -48
Cc1ccccc1NC1=C/C(=N\S(=O)(=O)c2cccs2)c2ccccc2C1=O	none
O=C(NC(=S)NNC(=O)c1cnccn1)c1ccc(F)cc1	HKDC1 act -48
CCOC(=O)c1c(C)sc2c1N(C(=O)CCl)c1cc(Cl)ccc1S2	none
COc1ccc(S(=O)(=O)/N=C2\C=C(Nc3ccc(O)cc3)C(=O)c3ccccc32)cc1	none
Cc1nc2c(O)c3c(c(O)c2nc1C)C1C=CC3CC1	none
CCCCC[C@H](O)/C=C/[C@@H]1[C@@H](C/C=C\CCCC(=O)OC)[C@@H](O)C[C@H]1O	none
Cc1[nH]c2ccccc2c1C1=CC(=O)C=CC1=O	none
Cc1oc2c(c1C(=O)c1ccc(Cl)cc1)C(=O)C(=O)c1ccccc1-2	none
COc1ccc(CN2C(=O)c3cccnc3C2Nc2cc(Cl)ccc2OC)cc1 (stereo not given)	none
CN(C)S(=O)(=O)c1cccc(N=C2NN=C(c3ccccc3)CS2)c1	HKDC1 act -281
O=C(C#Cc1ccccc1)c1cccc([N+](=O)[O-])c1	none
CCOc1ccc(CCNC(=O)c2ccc3c(=O)[nH]c4c(C(=O)NC(C)C)sc(=S)n4c3c2)cc1	none
CC(C)CNC(=O)COC(=O)CNC(=O)c1cc(Cl)cc([N+](=O)[O-])c1	HKDC1 act -52
NS(=O)(=O)c1ccc(N=Nc2c(=O)[nH]n3c(=O)c4c([nH]c23)CCCC4)cc1	none
Oc1ccc(/C=N/Nc2ncc(Br)cn2)c(O)c1	none
FC(F)Sc1ccc(N=C2NN=C(c3ccc4c(c3)OCCO4)CS2)cc1	HKDC1 act -101
COc1cc(N=c2ssnc2Cl)cc(OC)c1OC	HKDC1 act -100
Cc1ccccc1C(=O)Nc1ccc2c(C#N)c3nc4ccccc4nc3n2c1	none
C[n+]1c2cc(N)ccc2cc2ccc(N)cc21	none
O=c1cc(O)c2sc(Nc3ccc(F)c(Cl)c3)nc2[nH]1	none
C[n+]1c(-c2ccccc2)cc2c(=Cc3ccc([N+](=O)[O-])cc3)c3ccccc3n21	none
Cc1ccccc1OCCCN1C(=O)C(=O)c2cccc(C)c21	none
CC(CCC(C)C(C)(C)C)[C@@H]1CC[C@H]2C3C[C@H](OS(O)(=S)=S)[C@H]4C[C@H](OS(O)(=S)=S)[C@@H](OS(O)(=S)=S)C[C@]4(C)[C@H]3CC[C@]12C (stereo partly drawn) (tested in a mixture with another compound)	none
COc1cc(/C=C2\SC(=O)N(c3ccc(Cl)cc3)C2=O)cc([N+](=O)[O-])c1O	none
O=C(NC1=C(NC2CCS(=O)(=O)C2)C(=O)c2ccccc2C1=O)c1ccccc1 (stereo not given)	none
COc1cccc(-n2c(N)c(C(=O)Nc3c(C)n(C)n(-c4ccccc4)c3=O)c3nc4ccccc4nc32)c1	none
CC(=O)Nc1ccc(NC2=C/C(=N/S(=O)(=O)c3cccs3)c3ccccc3C2=O)cc1	none
C=CCNC(=S)N/N=C(\C)c1ccccn1	HKDC1 act -44
O=C(O)CSc1cc(NS(=O)(=O)c2ccc(Br)cc2)c2ccccc2c1O	none
O=C(O)c1ccccc1NS(=O)(=O)c1ccc(N/N=C/c2cccc(O)c2O)c([N+](=O)[O-])c1	none
c1coc(-c2nc(-c3ccco3)c(-c3ccco3)nc2-c2ccco2)c1	none
Cc1nc(COC(=O)c2cc(O)c3ccccc3c2O)cs1	none
Cc1ccc(N=Nc2ccc(O)c3ncccc23)cc1C	HKDC1 act -43
CCOc1ccc2c(ccc(/C=C/c3cc(C)c4cccnc4c3O)[n+]2C)c1	none
O=C1OC(c2ccc3ccccc3c2O)(c2ccc3ccccc3c2O)c2ccccc21	none
COC(=O)c1ccc(CCc2cc(O)c(Br)cc2O)cc1	none
Cc1ccc(C)c(-n2c3nc(=O)[nH]c(=O)c-3cc3cc([N+](=O)[O-])ccc32)c1	none
COc1ccc(N2CCN(C(=O)CSc3nnc4c(C)cc5c(C)cc(C)cc5n34)CC2)cc1	none
CCN1C/C(=C\c2cccc([N+](=O)[O-])c2)C(=O)/C(=C/c2cccc([N+](=O)[O-])c2)C1	none
O=C1C(F)=CC(COC(c2ccccc2)(c2ccccc2)c2ccccc2)OC1n1cc(F)c(=O)[nH]c1=O (stereo not given)	none
COc1ccc(/C=C/C(=O)NC(=S)NNC(=O)c2cnccn2)cc1	HKDC1 act -40
O=C(NNC(=S)Nc1ccc(Cl)c(Cl)c1)c1ccccn1	HKDC1 act -57
CCC1C/C(=C\c2cccnc2)C(=O)/C(=C/c2cccnc2)C1 (stereo not given)	none
O=C(/C=C/c1ccc(Br)o1)OCc1nc2ccsc2c(=O)[nH]1	none
Cc1cc(C)cc(-n2c(N)c(C(=O)Nc3c(C)n(C)n(-c4ccccc4)c3=O)c3nc4ccccc4nc32)c1	none
COc1ccc(OC)c(NC(=O)CSc2ccc(-c3ccco3)nn2)c1	none

Screening results: PubChem BioAssay, Sanford-Burnham Center for Chemical Genomics
